pIC50: −log10 of the molar value. One block for each molecule: values may come before it.
Experiments:
[1] = target: human CSNK1A1 (Homo sapiens, UniProt P48729); test: CSNK1A1 enzymatic mobility shift assay; type: biochemical
[2] = tested on: native kinases; test: full KINOMEscan panel; type: binding
[3] = tested on: PPARG; test: PPARG; type: cell-based; details: bladder cancer cell line, absence or presence of Rosiglitazone
[4] = tested on: p38 activity; test: single-cell p38 activity reporter; type: cell-based; details: RPE1 p38 reporter; for influence on p38 activity (two-sided t-test): 1 μM, 48 hours
Method in brief: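 RPE1 cells stably carrying a p38 kinase translocation reporter, grown in DMEM/F12 with 10% FBS at 37C, 5% CO2. Plated at 1000 cells/well, then given test compound at 1 or 10 μM for 48 h, 4 wells per concentration. Single-cell activity taken as median cytoplasmic-ring (5-pixel) over nuclear reporter intensity, normalised to same-plate/column DMSO. Significance by t-test or KS test with Benjamini-Hochberg adjustment.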

[5] = tested on: mesenchymal lineage periosteal cells; test: qPCR of Hippo components in murine periosteal cells; type: cell-based, mouse; details: 5μM
Method in brief: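 Periosteal cells from 4-day femoral fracture callus of 3 female 15-week CMV-Cre;R26R-rtTA;tetO-YAPS127A mice (C57Bl/6 background). Cultured in α-MEM with 15% FBS, 1% GlutaMAX and 1% P/S. Test compound given at 5 μM. 1 μM doxycycline for 48 h induced YAPS127A as positive control for YAP1 mRNA.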

[6] = tested on: PAX8; details: ref PubChem; cited from earlier work
[7] = tested on: U2OS; test: proliferation in U2OS Cell Painting images; type: cell-based
[8] = tested on: HEK293, HepG2, A549 cells; details: ref PubChem; cited from earlier work
[9] = tested on: TEAD-YAP interaction; details: HEK-TIYL cells; ref PubChem; cited from earlier work
[10] = tested on: HCT-116 colon cancer cells; test: proliferation assay; type: cell-based; details: 10 μM every 24 hours for 3 days, YAP1-independent line
[11] = tested on: A375 cells; details: 6 and 24 hours, ref Subramanian et al., 2017; cited from earlier work
[12] = tested on: HT29 cells; details: six hours of treatment, ref Subramanian et al., 2017; cited from earlier work
[13] = tested on: YAP1; test: YAP1 immunofluorescence and Western blot in H9 hPSCs; type: cell-based, human; details: H9 cells, 10 μM
[14] = tested on: YAP1; test: YAP1-responsive TEAD luciferase reporter assay in HEK-293 cells; type: cell-based; details: 10μM, 48h of YAP overexpression
[15] = tested on: Yap1; test: Yap1 Western blot and immunofluorescence in KP230 cells; type: cell-based, mouse; details: 10 μM daily
[16] = tested on: KP230 cells; test: RNA sequencing and gene set enrichment analysis in KP230 cells; type: cell-based, mouse; details: 10 μM
Method in brief: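 KP230 cells (murine Kras/Trp53 tumour-derived) grown in DMEM with 10% FBS, 1% L-glutamine and 1% P/S at 37C, 5% CO2. Kept at ≤20 passages and about 50% confluence. Treated with 10 μM test compound or an equal volume of DMSO. Total RNA isolated by RNeasy Mini with on-column DNase digestion, then sequenced.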

[17] = tested on: KP230, TC32, STS-109, HT-1080, HCT-116 cells; test: trypan blue staining for toxicity; type: cell-based; details: 10 μM, any of the cell lines tested
[18] = tested on: Yap1; test: qRT-PCR of Yap1 and sarcoma target genes in KP230 cells; type: cell-based, mouse
[19] = tested on: HT-1080 fibrosarcoma cells; test: proliferation assay; type: cell-based; details: 10 μM every 24 hours for 3 days
[20] = tested on: KP230 cells; test: proliferation assay; type: cell-based, mouse; details: 10 μM every 24 hours for 3 days
[21] = tested on: TC32 human Ewing’s family sarcoma cells; test: proliferation assay; type: cell-based; details: 10 μM every 24 hours for 3 days
[22] = tested on: STS-109 human UPS cells; test: proliferation assay; type: cell-based; details: 10 μM daily for 8 days
[23] = tested on: YAP1 target genes (CTGF and CYR61); test: qPCR of YAP1 and target genes in H9 hPSCs; type: cell-based, human; details: 24 hrs
[24] = tested on: KP230 cells; details: 10 μM

Sequence of human CSNK1A1 (P48729 whole entry): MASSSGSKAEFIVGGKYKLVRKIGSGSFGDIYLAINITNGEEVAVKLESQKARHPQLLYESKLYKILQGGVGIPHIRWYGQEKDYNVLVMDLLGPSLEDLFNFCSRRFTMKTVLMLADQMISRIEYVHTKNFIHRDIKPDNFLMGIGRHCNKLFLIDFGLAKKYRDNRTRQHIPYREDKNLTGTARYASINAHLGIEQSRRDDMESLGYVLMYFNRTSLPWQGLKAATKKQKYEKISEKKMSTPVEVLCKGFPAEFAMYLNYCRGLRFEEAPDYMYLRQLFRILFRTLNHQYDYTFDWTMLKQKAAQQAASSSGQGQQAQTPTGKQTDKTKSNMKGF

- pIC50 ([1]; read-out: inhibition of CSNK1A1 IC50): 4.92
- binding to native kinases in full KINOMEscan panel [2]: failed to bind any native kinases
Structure (SMILES): C[C@@H]1CN([C@@H](C)CO)C(=O)CCCn2nncc2CO[C@@H]1CN(C)C(=O)Nc1ccnc(N2CCOCC2)c1 [BRD-K65952656]

Structure (SMILES): Cc1ccc(-c2nn(C(C)(C)C)c3ncnc(N)c23)cc1 [PP1]
- effect in PPARG (FABP4) reporter assay [3]: reporter activation

Structure (SMILES): COC1(C[S@@+]([O-])c2ccccc2)CCN(CCc2c[nH]c3ccc(F)cc23)CC1 [BRD-K52394958]
- influence on p38 activity (alternative statistical test) [4]: identified via an alternative statistical test

Structure (SMILES): CO[C@@H]1CN(C)C(=O)c2cc(NC(=O)Nc3ccc(C(F)(F)F)cc3)ccc2OC[C@@H](C)NC[C@@H]1C [BRD-K34692511, 1-[(4R,7S,8S)-8-methoxy-4,7,10-trimethyl-11-oxo-2-oxa-5,10-diazabicyclo[10.4.0]hexadeca-1(12),13,15-trien-14-yl]-3-[4-(trifluoromethyl)phenyl]urea]
- mRNA levels of Hippo components including Yap1 and Cyr61 ([5]; 1 and 4 hours): not at 1 and 4 hours
- mRNA levels of Hippo components including Yap1 and Cyr61 ([5]; 48 hours): substantially upregulated
- PAX8 inhibition [6]: none of these impacts
- proliferation in U2OS Cell Painting images [7]: none of these impacts
- inhibition of cell proliferation AC50 [8]: none of these impacts

Structure (SMILES): CCc1cc(-c2n[nH]c(C)c2-c2ccc3c(c2)OCCO3)c(O)cc1O [CCT018159]
- effect in PPARG (FABP4) reporter assay [3]: Inhibitors

Structure (SMILES): Nc1nc(Nc2ccccc2)nc2c1ncn2C1OC(CO)C(O)C1O (stereo not drawn) [BRD-A64933752]
- influence on p38 activity (two-sided t-test) [4]: potential inhibitors

Structure (SMILES): CC(C)(C)n1nc(-c2ccc(Cl)cc2)c2c(N)ncnc21 [PP2]
- effect in PPARG (FABP4) reporter assay [3]: reporter activation

Structure (SMILES): c1ccc(CNc2ncnc3ccccc23)cc1 [NB4A, N-Benzylquinazolin-4-amine]
- activity in assay detecting inhibitors of TEAD-YAP interaction [9]: showed activity
- proliferation of HCT-116 cells [10]: did not affect
- YAP1 mRNA z-score [11]: ~ −0.7
- TAZ mRNA z-score [12]: 2.04
- YAP1 mRNA z-score [12]: 3.16
- YAP1 nuclear localization ([13]; 24 hours): increased
- YAP1 S127 phosphorylation ([13]; 24 hrs): reduced
- total YAP1 protein levels ([13]; 24 hrs): decreasing
- effect in YAP1-responsive reporter assay [14]: no effect
- Yap1 nuclear localization [15]: significantly attenuated
- Yap1 protein levels ([15]; after 72 hours): reduced
- epithelial-mesenchymal transition, angiogenesis and glycolysis pathways (GSEA) [16]: down-regulated
- interferon alpha and gamma response pathways (GSEA) [16]: up-regulated
- overt toxicity by trypan blue staining [17]: did not exhibit overt toxicity
- transcription of Yap1, its sarcoma target genes (Foxm1, Ccl2, Hbegf, Birc5, Rela) and Amot [18]: did not directly alter
- proliferation of HT-1080 cells [19]: did not affect
- proliferation of KP230 cells [20]: inhibited
- proliferation of TC32 cells [21]: inhibited
- proliferation of STS-109 cells [22]: did not affect
- YAP1 mRNA expression [23]: did not affect
- expression of YAP1 target genes (CTGF and CYR61) ([23]; dose-dependent): increased

Structure (SMILES): CCCCNc1cc(C(=O)O)cc(S(N)(=O)=O)c1Oc1ccccc1 [BRD-K38197229]
- influence on p38 activity (two-sided t-test) [4]: potential inhibitors

Structure (SMILES): CCCCCCCCCCCCCC(=O)O[C@@H]1[C@@H](C)[C@@]2(O)[C@@H](C=C(CO)C[C@]3(O)C(=O)C(C)=C[C@@H]23)[C@@H]2C(C)(C)[C@]12OC(C)=O [Phorbol 12-myristate 13-acetate]
- effect in PPARG (FABP4) reporter assay [3]: Inhibitors

- inhibitory IC50 concentrations, CSNK1A1 ([1]; at Km ATP): nanomolar range
Structure (SMILES): Fc1ccc(-c2nc3n(c2-c2ccncc2)CCS3)cc1 [SKF-86002, reference compound]

Structure (SMILES): CO[C@@H]1CN(C)C(=O)c2ccc(NC(=O)c3ccc(-c4ccccc4)cc3)cc2OC[C@H](C)NC[C@@H]1C [BRD-K28862419, N-((3S,6S,7S)-7-methoxy-3,6,9-trimethyl-10-oxo-3,4,5,6,7,8,9,10-octahydro-2H-benzo[k][1]oxa[4,9]diazacyclododecin-13-yl)-[1,1′-biphenyl]-4-carboxamide]
- PAX8 inhibition [6]: inhibits
- proliferation in U2OS Cell Painting images [7]: −2.0 st dev
- KP230 cell viability [24]: modestly yet significantly reduced

Reference: PMC9509476 (Cell systems, 2022)
